Source: PubChem (several laboratories)
An excerpt weighted towards active compounds, which were near 2.9% of everything screened.
Autophagy HCS: autophagy modulators in MEF cells, primary screen, imaging, high-content, MEF GFP-LC3; 0.98% of 190,000 active; AID 463193, 2010; calls only at 10 µM (by protocol); MEF GFP-LC3 puncta imaging; test concentration mostly 10 µM;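 active = percentage of spot-positive cells more than 3 SD above its plate mean, without a fluorescence outlier flag or 80% toxicity; inconclusive = no clear call, values can overlap the other calls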;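 note: spot-positive cell cutoff set from DMSO-treated cells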
MT stabilizer: microtubule stabilizers in HeLa cells, primary screen, imaging, high-content imaging. 0.83% of 200,000 active. % tubulin-high responders, % at 10 µM. HeLa tubulin immunostaining HCS, 24 h; share of cells brighter than vehicle mean+2SD. AID 2205, 2009;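 active = plate Z-score above 3 for both tubulin-high and condensed-nucleus cell shares, with cell loss under 80%, at 10 µM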;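 note: anti alpha tubulin signal scored within the nucleus-defined area of each cell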
Wee1 stabilizer: Wee1 degradation inhibitors, primary screen, cell-based, HeLa, Wee1K328M-luciferase, luminescence; Wee1-like protein kinase (Homo sapiens), P30291; HeLa Luc-Wee1K328M stability; 100% = proteasome inhibitor MG132 effect; reporter increase, % at 5 µM; 1.2% of 220,000 active;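 active = activation above the mean of all tested compounds plus 3 SD, set per screening run, cut at about 8.8% in these data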;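 note: cells exposed to compound for 20 h before luminescence read; 0% = DMSO alone and 100% = MG132 at 30 µM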
bCat nuc transl: modulators of beta-catenin nuclear translocation, primary screen, imaging, HeLa cells, immunofluorescence, high-content. nuclear translocation activity, % at 5 µM. AID 1665, 2009. 0.3% of 190,000 active;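 active = nuclear translocation activity above 50% at 5 µM, with a well cell count of 50 or more; inconclusive = wells under 50 cells across six images, flagged as toxic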;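 note: per-cell ratio of nuclear to cytoplasmic median beta-catenin stain intensity; plate controls were DMSO negative control for no effect and GSK-3 inhibitor IX positive control for full effect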
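Test system: HeLa cells, endogenous beta-catenin; Compound: single 5 µM dose plus 0.02–20 µM confirmation series; Times: compound exposure 24 h at 37°C; Signal: fluorescence imaging of beta-catenin antibody stain plus DAPI; Read-out: % activation, nuclear-to-cytoplasmic median beta-catenin signal ratio per cell.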
Insulin prom up: insulin promoter activators in MIN6 cells, imaging, high-content screening, mouse beta cells; MIN6 insulin promoter-GFP reporter; active compounds read high; z-score at 5 µM; 0.3% of 190,000 active;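 active = z-score above 3 at 5 µM with at least 500 cells counted in the well; inconclusive = wells under 500 cells, flagged as cytotoxic or low count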
Numbers without * were called inactive; i = inactive; ? = inconclusive; nt = no result given; + = active, no number.

SMILES | Autophagy HCS | MT stabilizer | Wee1 stabilizer | bCat nuc transl | Insulin prom up
Cc1cc2ccccc2c(=O)n1CC(=O)NCC(=O)N1CCC2(CC1)OCCO2 | + | 3.5 | -2.6 | -0.3 | 0.13
CCCC(=O)OCC[N+](C)(C)C | i | 2.3 | 9.4* | -4.2 | nt
Cc1ccc(C)c(C2(O)CC(C)N(C)CC2C)c1 (stereo not given) | i | 2.7 | 5.2 | -0.7 | 0.36
CCOC(=O)c1c(C)n(CCN2CCN(C)CC2)c2ccc(OC)cc12 | i | 4.4 | -0.5 | 3.3 | -0.42
C=CCn1c(O)c(C(C)=NC2CCN(Cc3ccccc3)CC2)c(=O)[nH]c1=O | nt | nt | 10.7* | 0.4 | -0.77
O=c1[nH]c(=O)n(Cc2ccco2)c(O)c1C=NC1CCN(Cc2ccccc2)CC1 | nt | nt | -2.6 | 0.6 | 0.46
CN1CCC2(O)OCCCC2C1 (stereo not given) | nt | nt | 0.1 | 2.3 | -0.16
O=C(Cn1cc(C(=O)c2ccccc2)c2ccccc21)NCc1ccco1 | i | 31.1* | 1.2 | -3.6 | 1.19
COc1ccc(-n2c(Cc3cccc([N+](=O)[O-])c3)nc3ccccc3c2=O)cc1 | i | 3.4 | 1.6 | -0.7 | -0.23
Cn1c(O)c(C(=O)c2ccccc2)c(=O)n(C)c1=O | i | 2.5 | 0.2 | -0.9 | -0.3
COc1ccccc1OCCCn1cc(C(=O)c2ccco2)c2ccccc21 | i | 2.0 | -1.4 | 1.5 | -0.22
O=C(c1ccc2c(c1)ncn2C1CCCCC1)N1CCC2(CC1)OCCO2 | i | 26.7* | 3.4 | 3.3 | -0.19
CCOC(=O)c1c(C)n(CCOC)c2ccc(O)cc12 | i | 1.5 | 9.0* | nt | nt
CC(C)(C)N1Cc2ccccc2C1=N | i | 3.9 | 1.7 | 0.1 | -0.03
O=C1NC(=O)C(=Cc2ccc(N3CCOCC3)cc2)C(=O)N1 | i | 1.8 | -1.4 | -3.9 | 0.18
CCOC(=O)C1CCN(/C=C2/C(=O)NC(=O)N(Cc3ccco3)C2=O)CC1 | i | 40.7* | -1.5 | 1.9 | 0.69
O=C1NC(=O)C(=Cc2ccc3c(c2)OCO3)C(=O)N1 | i | 3.9 | 9.1* | -1.0 | -0.34
Clc1ccccc1CNC1CN2CCC1CC2 (stereo not given) | i | 2.3 | 11.3* | -0.2 | -0.31
Cc1ccc(N)c(C(=O)c2ccc(Br)cc2)c1 | i | 2.1 | 9.9* | -0.8 | 0.25
CC1(C)C(C(=O)NN2C(=O)c3ccccc3C2=O)C1(C)C | i | 2.7 | -1.2 | -7.3 | 0.18
NC(N)=N/N=C/c1ccc(N2CCOCC2)cc1 | i | 10.1* | -1.6 | 1.6 | -0.85
CCN(CC)S(=O)(=O)N1CCC(C(=O)N2CCC3(CC2)OCCO3)CC1 | i | 4.0 | 2.2 | -0.1 | -1.04
[N-]=[N+]=NCc1cn2cccnc2n1 | i | 2.2 | -2.3 | -1.1 | 0.28
O=C(c1ccco1)c1cn(Cc2ccc(Cl)cc2)c2ccccc12 | i | 5.6* | -2.1 | nt | -1.1
COc1cccc(C(=O)N2CCC3(CC2)OCCO3)c1 | nt | nt | 2.7 | -0.2 | -0.24
SMILES | Autophagy HCS | MT stabilizer | Wee1 stabilizer | bCat nuc transl | Insulin prom up
C=CCn1c(O)c(C(C)=NC2CC2)c(=O)[nH]c1=O | i | 3.2 | 5.7 | -6.9 | -0.54
c1cncc(C2Nc3cccc4cccc(c34)N2)c1 | nt | nt | 11.5* | 0.5 | -0.32
CN=C(SCc1ccccc1)c1c(O)n(C)c(=O)n(C)c1=O | i | 2.4 | 9.3* | 0.4 | -0.76
CSc1ccc(CN2CCN(C(=O)COc3cccc(C)c3)CC2)cc1 | i | 7.9 | -1.7 | 1.0 | -0.51
COc1ccc(/C=C2/C(=O)NC(=O)N(Cc3ccco3)C2=O)cc1 | i | 1.2 | -0.4 | 0.7 | 1.4
O=C1NC(=O)C(CCc2ccncc2)(Cc2cccc(Cl)c2Cl)C(=O)N1c1ccc(Br)cc1 (stereo not given) | i | 18.9* | 1.0 | 95.2* | -1.47
C1=C(CCNCc2ccccc2)CCCC1 | i | 2.7 | 9.3* | -2.5 | -0.08
NC1=Nc2ccccc2Oc2ccccc21 | i | 1.7 | 10.2* | nt | nt
NC(=O)c1cn(C2OC(CO)C(O)C2O)c2ncnc(N)c12 (stereo not given) | i | 20.1* | -3.3 | ? | nt
COc1cc2c(cc1/C=C/[N+](=O)[O-])OCO2 | i | 4.2 | 10.7* | -2.9 | 1.2
CCNC(=O)[C@H]1O[C@@H](n2cnc3c(N)ncnc32)[C@H](O)[C@@H]1O | nt | nt | 2.7 | -2.1 | 0.18
